Activity calls are given as the source filed them. The calls are words filed in the database; no cut-off is given here.
What was measured:
Rattus norvegicus [1] = experiment: Evaluated for the percentage inhibition of the depressor response of isoproterenol (0.25 mg/kg, iv) in spontaneously hypertensive rats at 150 mg/kg peroral dose; NI means no inhibition at 10 mg/kg, iv
Rattus norvegicus [2] = experiment: […] systolic blood pressure (SBP) for compound-treated group relative to the value for untreated control at 75 mg/kg dose (po) in spontaneously hypertensive rats(SHR); format: functional, Artery
Method in brief: (§1)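 Male spontaneously hypertensive rats (Wistar-Kyoto strain), unanesthetized, dosed orally; systolic pressure measured by indirect tail cuff. Before each reading, rats warmed at 35-37 °C for 15-20 min to dilate the caudal artery. Five rats per treatment group; result is percentage fall in systolic pressure versus untreated control. Significance tested against control.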

Rattus norvegicus [3] = experiment: Percentage of fall in systolic blood pressure (SBP) at the following hours after dosing at 75 mg/kg (po) at 24 hr in spontaneously hypertensive rats(SHR); format: functional, Artery
Method in brief: as §1

Rattus norvegicus [4] = experiment: Percentage of fall in systolic blood pressure (SBP) at the following hours after dosing at 75 mg/kg (po) at 7.5 hr in spontaneously hypertensive rats(SHR); format: functional, Artery
Method in brief: as §1

Rattus norvegicus [5] = experiment: Percentage of fall in systolic blood pressure (SBP) at the following hours after dosing at 75 mg/kg (po) at 2 hr in spontaneously hypertensive rats(SHR); format: functional, Artery
Method in brief: as §1

Rattus norvegicus [6] = experiment: Percentage of fall in systolic blood pressure (SBP) at the following hours after dosing at 75 mg/kg (po) at 5 hr in spontaneously hypertensive rats(SHR); format: functional, Artery
Method in brief: as §1

Rattus norvegicus [7] = experiment: Percentage of fall in systolic blood pressure (SBP) at the following hours after dosing at 75 mg/kg (po) at 5 hr in spontaneously hypertensive rats(SHR); NS means not significant; format: functional, organism-based; set-up: dose 75 mg/kg; details: Artery
Method in brief: as §1

Rattus norvegicus [8] = experiment: Percentage of fall in systolic blood pressure (SBP) at the following hours after dosing at 75 mg/kg (po) at 7.5 hr in spontaneously hypertensive rats(SHR); NS means not significant; format: functional, organism-based; set-up: dose 75 mg/kg; details: Artery
Method in brief: as §1

Rattus norvegicus [9] = experiment: Percentage of fall in systolic blood pressure (SBP) at the following hours after dosing at 75 mg/kg (po) at 2 hr in spontaneously hypertensive rats(SHR); NS means not significant; format: functional, organism-based; set-up: dose 75 mg/kg; details: Artery
Method in brief: as §1

Rattus norvegicus [10] = experiment: Percentage of fall in systolic blood pressure (SBP) at the following hours after dosing at 75 mg/kg (po) at 24 hr in spontaneously hypertensive rats(SHR); NS means not significant; format: functional, organism-based; set-up: dose 75 mg/kg; details: Artery
Method in brief: as §1

Rattus norvegicus [11] = species on record: Rattus norvegicus; experiment: animal or person; details: iv, read-out: Inhibition
Rattus norvegicus [12] = experiment: Evaluated for the percentage inhibition of the depressor response of isoproterenol (0.25 mg/kg, iv) in spontaneously hypertensive rats at 150 mg/kg peroral dose
Rattus norvegicus [13] = experiment: Percentage of fall in systolic blood pressure (SBP) at the following hours after dosing at 17 mg/kg (po) at 7.5 hr in spontaneously hypertensive rats(SHR); format: functional, Artery
Method in brief: as §1

Rattus norvegicus [14] = experiment: Percentage of fall in systolic blood pressure (SBP) at the following hours after dosing at 17 mg/kg (po) at 5 hr in spontaneously hypertensive rats(SHR); format: functional, Artery
Method in brief: as §1

Rattus norvegicus [15] = experiment: Percentage of fall in systolic blood pressure (SBP) at the following hours after dosing at 8 mg/kg (po) at 5 hr in spontaneously hypertensive rats(SHR); format: functional, Artery
Method in brief: as §1

Rattus norvegicus [16] = experiment: Percentage of fall in systolic blood pressure (SBP) at the following hours after dosing at 17 mg/kg (po) at 24 hr in spontaneously hypertensive rats(SHR); format: functional, Artery
Method in brief: as §1

Rattus norvegicus [17] = experiment: […] systolic blood pressure (SBP) for compound-treated group relative to the value for untreated control at 17 mg/kg dose (po) in spontaneously hypertensive rats(SHR); format: functional, Artery
Method in brief: as §1

Rattus norvegicus [18] = experiment: Percentage of fall in systolic blood pressure (SBP) at the following hours after dosing at 8 mg/kg (po) at 2 hr in spontaneously hypertensive rats(SHR); NS means not significant; format: functional, organism-based; set-up: dose 8 mg/kg; details: Artery
Method in brief: as §1

Rattus norvegicus [19] = experiment: Percentage of fall in systolic blood pressure (SBP) at the following hours after dosing at 17 mg/kg (po) at 2 hr in spontaneously hypertensive rats(SHR); NS mmeans not significant; format: functional, organism-based; set-up: dose 17 mg/kg; details: Artery
Method in brief: as §1

Adrenergic receptor beta = Adrenergic receptor beta (Rattus norvegicus, UniProt P18090+P10608+P26255); experiment: Evaluated for beta-receptor affinity, determined in rat brain membrane fraction with [3H]- dihydroalprenolol; format: cell membranes
Method in brief: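 Rat brain with cerebellum removed, homogenized in ice-cold 50 mM Tris-HCl pH 8.0 and spun at 50000g for 15 min, pellet washed once more the same way. Binding used 0.4-0.6 mg protein, 1 nM [3H]dihydroalprenolol, 50 mM Tris pH 8.0, and 5-10 competitor concentrations. IC50 read visually from a semilog plot; Ki from Cheng-Prusoff with KD approximately 1 nM.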

Rattus norvegicus [20] = experiment: […] systolic blood pressure (SBP) for compound-treated group relative to the value for untreated control at 8 mg/kg dose (po) in spontaneously hypertensive rats(SHR); format: functional, Artery
Method in brief: as §1

Rattus norvegicus [21] = experiment: Percentage of fall in systolic blood pressure (SBP) at the following hours after dosing at 8 mg/kg (po) at 7.5 hr in spontaneously hypertensive rats(SHR); format: functional, Artery
Method in brief: as §1

Rattus norvegicus [22] = experiment: Percentage of fall in systolic blood pressure (SBP) at the following hours after dosing at 8 mg/kg (po) at 24 hr in spontaneously hypertensive rats(SHR); format: functional, Artery
Method in brief: as §1

Rattus norvegicus [23] = experiment: Percentage of fall in systolic blood pressure (SBP) at the following hours after dosing at 75 mg/kg (po) at 7.5 hr in spontaneously hypertensive rats(SHR) NS means not significant; format: functional, organism-based; set-up: dose 75 mg/kg; details: Artery
Method in brief: as §1

Row | Ki (Adrenergic receptor beta) [M] | SMILES | SBP (Rattus norvegicus [2]) [mmHg] | Decrease in SBP (Rattus norvegicus [4]) [%] | Decrease in SBP (Rattus norvegicus [7]) | Decrease in SBP (Rattus norvegicus [8]) | Decrease in SBP (Rattus norvegicus [9]) | Decrease in SBP (Rattus norvegicus [10]) | also measured
1 |  | CCC(C)NCC(O)COc1ccc2c(=O)c(-c3ccccc3)c(-c3ccccc3)oc2c1 (stereo unspecified) | 210 | 19 |  |  |  |  | inhibition (Rattus norvegicus [1]): inactive; Decrease in SBP (Rattus norvegicus [3]): 19%; Decrease in SBP (Rattus norvegicus [5]): 12%; Decrease in SBP (Rattus norvegicus [6]): 18%
2 |  | CC(C)NCC(O)COc1cccc2ccccc12 (stereo unspecified) [PROPRANOLOL] | 212 |  | inactive | inactive | inactive | inactive | inhibition in vivo at 10 mg/kg (Rattus norvegicus [11]): 100%
3 |  | CCCCCCNCC(O)COc1ccc2c(=O)c(-c3ccccc3)c(-c3ccccc3)oc2c1.Cl (stereo unspecified) | 200 |  | inactive | inactive | inactive | inactive | 
4 | > 0.00005 | CCCNCC(O)COc1ccc2c(=O)c(-c3ccccc3)c(-c3ccccc3)oc2c1 (stereo unspecified) |  |  |  |  |  |  | inhibition (Rattus norvegicus [12]): inactive; Decrease in SBP (Rattus norvegicus [13]): 20%; Decrease in SBP (Rattus norvegicus [14]): 11%; Decrease in SBP (Rattus norvegicus [15]): 12%; Decrease in SBP (Rattus norvegicus [16]): 14%; SBP (Rattus norvegicus [17]): 198 mmHg; Decrease in SBP (Rattus norvegicus [18]): inactive; Decrease in SBP (Rattus norvegicus [19]): inactive; SBP (Rattus norvegicus [20]): 191 mmHg; Decrease in SBP (Rattus norvegicus [21]): 16%; Decrease in SBP (Rattus norvegicus [22]): 10%
5 | > 0.00005 | CC(C)(C)NCC(O)COc1ccc2c(=O)c(-c3ccccc3)c(-c3ccccc3)oc2c1.Cl (stereo unspecified) | 196 |  | inactive |  | inactive | inactive | Decrease in SBP (Rattus norvegicus [23]): inactive
6 | > 0.00005 | CCCCNCC(O)COc1ccc2c(=O)c(-c3ccccc3)c(-c3ccccc3)oc2c1 (stereo unspecified) | 199 | 11 | inactive |  | inactive | inactive | 

— ChEMBL document CHEMBL1123732, “Flavones. 1. Synthesis and antihypertensive activity of (3-phenylflavonoxy)propanolamines without beta-adrenoceptor antagonism” (J Med Chem, 1987)
